# The list is not random: actives were taken first. Their share in the collection is about 2.2%.
# PfG6PD inh: PfG6PD enzyme inhibitors, primary screen, biochemical, fluorescence intensity, uHTS; AID 504690, 2011; PfGluPho enzyme, NADPH resazurin-diaphorase fluorescence; inhibition, % at 20 µM; 350,000 compounds, 0.78% hits;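 active = inhibition reaching at least a set limit at 20 µM in the primary screen, cut at about 59% in these data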
# Exocytosis inh: LAMP-1 surface exposure blockers, TALL-104 cells – cell-based, flow cytometry, MLPCN library, primary screen | TALL-104 LAMP-1 surface exposure; cells stimulated with thapsigargin and PMA | 360,000 compounds, 0.66% hits | inhibition, % at 10 µM;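 active = inhibition above about 55%, limit read from the data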
# ABHD5-PLIN5 inh: ABHD5-PLIN5 interaction inhibitors, primary screen, cell lysate, split luciferase complementation, luminescence | Perilipin-5 (Homo sapiens) + 1-acylglycerol-3-phosphate O-acyltransferase ABHD5 (Homo … | Split G. princeps luciferase complementation, 4 h | inhibition, % at 4 µM | 360,000 compounds, 0.78% hits | AID 602281, 2012;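 active = inhibition above the mean inhibition across every tested compound plus 3 SD, cut at about 22% in these data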
# HKDC1 inh: HKDC1 hexokinase inhibitors, primary screen, biochemical, fluorescence, uHTS; 340,000 compounds, 0.16% hits; recombinant HKDC1, G6PDH/diaphorase resazurin coupled fluorescence; inhibition, % at 20 µM; Q2TB90;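 active = inhibition above about 35% when tested at 20 µM, limit read from the data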
# Target sequence (Q2TB90 whole entry, looked up): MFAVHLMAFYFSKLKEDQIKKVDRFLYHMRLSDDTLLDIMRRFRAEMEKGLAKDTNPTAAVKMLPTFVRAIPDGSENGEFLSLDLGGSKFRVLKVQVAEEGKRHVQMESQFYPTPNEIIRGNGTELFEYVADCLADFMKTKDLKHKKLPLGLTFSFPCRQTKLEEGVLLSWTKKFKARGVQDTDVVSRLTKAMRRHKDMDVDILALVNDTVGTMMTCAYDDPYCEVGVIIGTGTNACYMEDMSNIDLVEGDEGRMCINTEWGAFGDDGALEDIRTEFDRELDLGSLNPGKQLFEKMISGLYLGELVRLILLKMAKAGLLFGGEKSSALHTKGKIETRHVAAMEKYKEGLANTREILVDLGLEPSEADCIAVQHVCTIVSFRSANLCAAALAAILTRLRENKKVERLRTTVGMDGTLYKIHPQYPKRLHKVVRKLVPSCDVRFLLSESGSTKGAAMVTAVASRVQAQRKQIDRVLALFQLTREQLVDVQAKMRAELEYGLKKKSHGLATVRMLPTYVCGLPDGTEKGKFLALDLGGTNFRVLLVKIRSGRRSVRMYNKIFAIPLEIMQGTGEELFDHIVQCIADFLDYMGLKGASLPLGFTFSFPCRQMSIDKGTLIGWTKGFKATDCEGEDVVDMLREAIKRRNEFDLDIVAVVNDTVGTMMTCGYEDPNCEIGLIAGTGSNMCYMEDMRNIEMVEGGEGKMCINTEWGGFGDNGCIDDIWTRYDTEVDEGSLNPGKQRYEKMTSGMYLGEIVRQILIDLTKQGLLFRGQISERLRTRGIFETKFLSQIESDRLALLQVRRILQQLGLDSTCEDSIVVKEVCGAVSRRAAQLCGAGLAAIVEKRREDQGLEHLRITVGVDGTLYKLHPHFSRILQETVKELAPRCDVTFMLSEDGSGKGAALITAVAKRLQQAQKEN
#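 Incubation: 90 min at room temperature in dark / Material: recombinant HKDC1 (HK5) hexokinase enzyme, produced in-house / Quantity: enzyme 5 µg/mL final / Compound: one dose of 20 µM, 1% DMSO / Reagent: glucose and ATP substrates / Buffer or medium: Tris pH 8.0 buffer with MgCl2, Tween-20, BSA, BME / Technique: resorufin fluorescence at 613 nm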
# ABHD5 PLIN5 conf: ABHD5-PLIN5 interaction inhibitors, confirmation, biochemical, luminescence; shares compounds with ABHD5-PLIN5 inh; inhibition, % at 4 µM; 2,200 compounds, 67% hits; AID 651612, 2012; in the data active = inhibition above about 23%
# HNF4 split-luc: HNF4 dimerization inhibitors, counter-screen for ABHD5-PLIN5 interaction inhibitor project, biochemical, split-luciferase complementation, luminescence; shares compounds with ABHD5-PLIN5 inh; inhibition, % at 4 µM; 2,200 compounds, 77% hits; AID 651674, 2012;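 active = mean inhibition across replicate wells exceeding the computed hit threshold, cut at about 13% in these data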;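 also: light from luciferase halves that rejoin when HNF4 fusion proteins dimerize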
# Exocytosis CP01: inhibitors of lytic granule exocytosis, confirmation, TALL-104 cells, flow cytometry, Cherry Pick01; shares compounds with Exocytosis inh; LAMP-1 externalization; stimulated with PMA plus thapsigargin; inhibition, % at 10 µM; 1,500 compounds, 11% hits; in the data active = inhibition above about 60%
# A number is an active result; 0 = inactive; - = no result shown.
SMILES,PfG6PD inh,Exocytosis inh,ABHD5-PLIN5 inh,HKDC1 inh,Exocytosis CP01,others
O=C(COC(=O)CNS(=O)(=O)c1cc(C(F)(F)F)ccc1Cl)NC1CC1,0,0,0,0,-,
CC(NC(=O)C1CCN(S(=O)(=O)c2ccc(Br)s2)CC1)c1ccccc1 (stereo not given),0,66,0,0,0,
COc1ccccc1CCC(=O)NCCCn1ccc2ccccc21,0,72,0,0,0,
COc1ccccc1CC(=O)NCc1nn(-c2ccccc2)nc1C,0,0,0,0,-,
C=C1C(=O)OC2C1CCC(C)C1C=CC(=O)C12C (stereo not given),0,0,0,0,-,
CC(C)(C)CC(C)(C)N=C1Nc2cc(Cl)c(Cl)cc2NC12C[C@H]1CCC(=O)N3CC[C@@H](C2)[C@@H]13 (stereo not given in full),0,76,0,0,0,
COc1cccc(C(NC(C)=O)c2nc(-c3ccncc3)cs2)c1 (stereo not given),-,0,0,-,-,
O=C(Nc1ccc(F)cc1)c1nc(S(=O)(=O)Cc2ccccc2)ncc1Cl,0,78,60,0,65,ABHD5 PLIN5 conf=90;HNF4 split-luc=97
COc1ccc(OCC(=O)Nc2cc(OC)ccc2N2CCCCC2)cc1,0,67,0,0,0,
CN(Cc1ccc(Cl)s1)C(=O)CCl,0,0,0,0,-,
C=CCOc1ccc(C(=O)c2ccccc2)c(OCC(=O)NC2(C#N)CCCC2)c1,0,61,0,0,0,
O=C1c2cccc3cccc(c23)C(=O)N1CC1CCN(CC(O)COc2ccc3ccccc3c2)CC1 (stereo not given),0,58,26,0,0,ABHD5 PLIN5 conf=0;HNF4 split-luc=0
O=C(CSc1nnc(NC(=O)c2ccc(F)cc2F)s1)NC1CC1,0,0,0,0,-,
CCOC(=O)c1csc(NC(=O)c2ccc3c(c2)OCCO3)n1,0,0,0,0,-,
Cc1ccccc1NC(=O)c1nc(S(C)(=O)=O)ncc1Cl,0,79,38,0,0,ABHD5 PLIN5 conf=59;HNF4 split-luc=85
CNc1cc(C(=O)Nc2cccc(OCc3ccccc3)c2)ncn1,-,0,0,-,-,
COc1ccc(N2CCOCC2)c(NC(=O)c2cc3ccccc3o2)c1,0,75,0,0,0,
Cc1cc(C)n2c(NC3CCCCC3)c(CC(C)C)nc2n1,-,0,0,-,-,
Cc1ccc(-n2c(=S)sc3c(=O)n(-c4ccc(F)cc4)c(SCC(=O)O)nc32)cc1C,0,0,0,0,-,
C=CCNc1nc(NCc2ccc(N(C)C)cc2)c2sc(-c3ccccc3)cc2n1,-,75,0,-,93,
CC(=O)Nc1cc(-c2ccccc2CN(C)C)cn2c(-c3ccc(F)c(Cl)c3)cnc12,-,0,0,-,-,
c1ccc(OCCNc2nc(NCC3CC3)nc3cc(-c4ccccc4)sc23)cc1,-,0,0,-,-,
COc1ccccc1CCNC(=O)Cn1ccc2cc(S(=O)(=O)N3CCC(C)CC3)ccc21,0,60,0,0,0,
O=C(OCN1C(=O)c2ccccc2C1=O)C1CCCCC1,0,0,0,0,-,
COc1cccc(C(=O)/C=C/Nc2ccc(S(=O)(=O)Nc3cccc(C(C)=O)c3)cc2)c1,0,0,0,0,-,
SMILES,PfG6PD inh,Exocytosis inh,ABHD5-PLIN5 inh,HKDC1 inh,Exocytosis CP01,others
COCCNC(=S)N1CCc2cc(OC)c(OC)cc2C1c1cccs1 (stereo not given),0,0,0,0,-,
CN(c1ccccc1)S(=O)(=O)c1ccc(Cl)c(C(=O)NCC(c2ccco2)N2CCCC2)c1 (stereo not given),0,0,0,0,-,
c1ccc(CNc2nc(NCC3CC3)nc3cc(-c4ccccc4)sc23)cc1,-,71,0,-,95,
CC(C(=O)O)n1cc(Cl)cn1 (stereo not given),0,0,0,0,-,
Cc1onc(-c2c(Cl)cccc2Cl)c1C(=O)N=C(N)N1CC(C)OC(C)C1 (stereo not given),0,0,0,0,-,
COc1ccc(-c2nc(N)nc(C)c2-c2ccc(Cl)cc2)c(O)c1,0,61,0,0,0,
COCCNc1nc(NCc2cccc(OC)c2)c2sc(-c3ccccc3)cc2n1,-,76,0,-,99,
COc1ccc(CCC(=O)NCCS(=O)(=O)N2CCN(c3ccc(OC)cc3)CC2)cc1,0,0,0,0,-,
CCS(=O)(=O)c1ncc(Cl)c(C(=O)Nc2ccc(S(=O)(=O)N(C)c3ccccc3)cc2)n1,0,56,78,0,0,ABHD5 PLIN5 conf=92;HNF4 split-luc=99
COc1ccc(CN2CCN(Cc3ccco3)CC2)cc1,0,0,0,0,-,
Fc1cccc(Cc2c(-c3ccco3)nc3ccc(Br)cn23)c1,-,59,72,-,0,ABHD5 PLIN5 conf=44;HNF4 split-luc=78
O=C1Nc2ccc(Br)cc2/C1=C/C(=O)c1ccccc1,0,73,85,0,83,ABHD5 PLIN5 conf=88;HNF4 split-luc=80
CC1CC(=O)c2cnc(N3CCOCC3)nc2C1 (stereo not given),0,100,0,0,0,
Clc1ccccc1OCCCOc1cccc2cccnc12,0,88,0,0,0,
Cc1ccc(/C=C2/NC(=O)N(Cc3ccccc3)C2=O)o1,0,58,44,0,0,ABHD5 PLIN5 conf=58;HNF4 split-luc=68
Cc1ccc(C(=O)N/C(=C\c2ccc(-c3ccc(Br)cc3)o2)C(=O)NCCCN(C)C)cc1,0,75,36,0,99,ABHD5 PLIN5 conf=0;HNF4 split-luc=0
O=C(Cn1ccc(NC(=O)OCc2ccccc2)nc1=O)NCCc1c[nH]c2ccccc12,0,0,0,0,-,
O=c1cc(-c2ccccc2Cl)oc2cc(O)cc(O)c12,0,0,0,0,-,
C=CCOc1ccc(/C=C/C(=O)OCC(=O)NCc2cccc(OC)c2)cc1,0,0,0,0,-,
Fc1cccc(Cc2c(-c3ccco3)nc3c4ccccc4ccn23)c1,-,87,26,-,0,ABHD5 PLIN5 conf=0;HNF4 split-luc=23
COCCNC(=O)c1c[nH]c2ccc(S(=O)(=O)N(C)c3ccc(C)c(C)c3)cc2c1=O,0,0,0,0,-,
O=C(Nc1ccccc1N1CCOCC1)c1cc2ccccc2o1,0,0,0,0,-,
CN(C)CCCN(C(=O)CCSc1ccccc1)c1nc2cc3c(cc2s1)OCO3,0,60,27,0,70,ABHD5 PLIN5 conf=0;HNF4 split-luc=19
COc1cccc(CNC(=O)C2CCN(S(=O)(=O)c3ccc(Br)s3)CC2)c1,0,63,0,0,0,
COc1cc(CNc2ccc(N3CCCC3)cc2)ccc1OCc1ccccc1,0,0,0,0,-,
CCOc1ccc2c(c1)nc(SCC(=O)c1ccc(Br)s1)n2C,0,103,0,0,0,

# Compound activity as filed in PubChem.
